Rows were chosen to be rich in hits. Some 1.9% of all compounds tested hit in one or more screens of this group.
CHRM4 antagonist: CHRM4 antagonism in calcium assay; CHO-hM4 cells, ACh EC80, Fluo-8 calcium fluorescence; inhibition, % at 3 µM; 0.73% of 360,000 active;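 active means inhibition above its plate's cutoff, the mean inhibition of sample wells plus 3 SD, cut at about 27% in these data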;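 further: 0% = acetylcholine EC80 with DMSO and 100% = DMSO without agonist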
M5 PAM: potentiates acetylcholine response at human M5 receptor; 0.3% of 360,000 active; CHO-K1 hM5, Fluo-8 calcium, ACh EC20 PAM; 0% = ACh EC20, 100% = ACh EC100; activation, % at 3 µM; AID 624038; P08912;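 active means activation above the run cutoff, the mean activation of all test compounds plus 3 SD, cut at about 18% in these data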
Target sequence (P08912 whole entry, looked up): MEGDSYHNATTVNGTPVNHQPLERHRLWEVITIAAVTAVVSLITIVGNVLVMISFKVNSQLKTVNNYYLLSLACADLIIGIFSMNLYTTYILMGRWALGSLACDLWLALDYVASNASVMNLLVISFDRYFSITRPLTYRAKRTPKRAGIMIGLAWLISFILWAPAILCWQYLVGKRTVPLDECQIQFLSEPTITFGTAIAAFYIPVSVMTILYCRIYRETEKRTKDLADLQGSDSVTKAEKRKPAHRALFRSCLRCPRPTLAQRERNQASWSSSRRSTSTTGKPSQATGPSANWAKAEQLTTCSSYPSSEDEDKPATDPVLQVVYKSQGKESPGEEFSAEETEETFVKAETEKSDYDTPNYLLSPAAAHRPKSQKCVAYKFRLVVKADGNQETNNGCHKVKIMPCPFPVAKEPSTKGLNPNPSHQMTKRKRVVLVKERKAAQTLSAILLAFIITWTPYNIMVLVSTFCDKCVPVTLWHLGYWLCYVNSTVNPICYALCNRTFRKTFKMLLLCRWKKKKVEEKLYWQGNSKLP
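system = human M5 receptor in CHO-K1 cells | compound = one concentration, 3 µM final (nominal) | schedule = Post-acetylcholine fluorescence recording 140 s | signal = Fluo-8 calcium dye fluorescence, kinetic read | benchmarks = low control EC20 acetylcholine (0%), high control EC100 acetylcholine (100%) | repeats = singlicate, one well per test compound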
M5 ag: CHRM5 agonism in calcium assay; CHO-K1 hM5 cells, Fluo-8 calcium fluorescence; 0% DMSO wells, 100% maximal acetylcholine response; activation, % at 3 µM; 0.19% of 360,000 active;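 active means activation above the run's mean over test compounds plus 3 SD, cut at about 23% in these data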;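 further: signal is peak over basal fluorescence ratio across the kinetic read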
CHRM4 agonist: CHRM4 agonism in calcium assay. 0.14% of 360,000 active. AID 624127. CHO-K1 hM4/Gqi5, Fluo-8 calcium fluorescence; vehicle 0%, full acetylcholine response 100%. P08173. activation, % at 3 µM;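 active means activation above the run mean over all test wells plus 3 SD, cut at about 32% in these data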;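 further: peak over basal fluorescence ratio per well then scaled between controls; 0% = DMSO wells and 100% = acetylcholine at EC100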
M5 antag: blocks acetylcholine activation of human M5 receptor. CHO-hM5 cells, Fluo-8 calcium fluorescence, ACh EC80. inhibition, % at 3 µM. 0.59% of 360,000 active;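 active means inhibition above a per-plate cutoff, the mean of that plate's test compounds plus 3 SD, cut at about 27% in these data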;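 further: 0% = acetylcholine EC80 with DMSO and 100% = DMSO without agonist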
M4 PAM: CHRM4 positive allosteric modulation; P08173; activation, % at 3 µM; 0.4% of 360,000 active; CHO-K1 hM4/Gqi5, Fluo-8 calcium fluorescence, ACh EC20; 0% = ACh EC20, 100% = maximal ACh; AID 624126;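 active means activation above its plate's cutoff, the mean activation of sample wells plus 3 SD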
Starred values were filed as active, the others as inactive.

How did Cc1csc(NC(=O)NCC2CCCC(CNC(=O)Nc3nc(C)cs3)C2)n1 (stereo not drawn) do in these assays?
CHRM4 antagonist: -10; M5 PAM: -9; M5 ag: -2; CHRM4 agonist: 0; M5 antag: 12; M4 PAM: 7

Results for O=C(CSc1nnc(CNC(=O)c2cccs2)o1)Nc1cccc(Cl)c1 ?
CHRM4 antagonist: -11; M5 PAM: 0; M5 ag: 2; CHRM4 agonist: 7; M5 antag: -20; M4 PAM: -3

What do the screens show for `Nc1ncnc2c1ncn2[C@@H]1O[C@H](CNS(=O)(=O)c2ccc3c(c2)CCN(C(=O)C(F)(F)F)C3)[C@@H](O)[C@H]1O`?
CHRM4 antagonist: -1; M5 PAM: -2; M5 ag: 1; CHRM4 agonist: -1; M5 antag: 2; M4 PAM: -2

Results for CCOC(=O)C1CCCN(C2=NC(=O)/C(=C/c3ccc(N(C)C)cc3)S2)C1 (stereo not drawn) ?
CHRM4 antagonist: -5; M5 PAM: -7; M5 ag: 11; CHRM4 agonist: 41*; M5 antag: 7; M4 PAM: -9

Results for Cc1ccc(Oc2ncccc2/C=N/OCc2ccc(Cl)cc2Cl)cc1 ?
CHRM4 antagonist: -4; M5 PAM: 2; M5 ag: -1; CHRM4 agonist: 0; M5 antag: -6; M4 PAM: 4

What do the screens show for `COc1ccc2[nH]c3c(=O)n(CCCN4CCOCC4)cnc3c2c1`?
CHRM4 antagonist: 2; M5 PAM: 21*; M5 ag: 4; CHRM4 agonist: 2; M5 antag: -14; M4 PAM: 11

How did Cc1ccccc1-n1c(O)c(/C=N/N2CCCCC2c2cccnc2)c(=O)[nH]c1=O (stereo not drawn) do in these assays?
CHRM4 antagonist: -6; M5 PAM: 29*; M5 ag: 12; CHRM4 agonist: 1; M5 antag: 2; M4 PAM: 24*

How did COC(=O)CCC(NS(=O)(=O)OCC(Cl)(Cl)Cl)c1ccccc1 (stereo not drawn) do in these assays?
CHRM4 antagonist: -3; M5 PAM: 5; M5 ag: -2; CHRM4 agonist: 1; M5 antag: -1; M4 PAM: -2

What do the screens show for `O=C(Cn1ccccc1=S)c1ccc(Cl)c(Cl)c1`?
CHRM4 antagonist: -1; M5 PAM: -13; M5 ag: -8; CHRM4 agonist: 2; M5 antag: 16; M4 PAM: -3

Results for O=C(CN(c1cc(Cl)ccc1Cl)S(=O)(=O)c1ccccc1)N1CCOCC1 ?
CHRM4 antagonist: -2; M5 PAM: -4; M5 ag: -3; CHRM4 agonist: 2; M5 antag: -1; M4 PAM: -1

Results for C[C@@H]1CC[C@H](Cc2ccc(-n3cccc3)cc2)N1C(=O)OC(C)(C)C ?
CHRM4 antagonist: -27; M5 PAM: 5; M5 ag: -2; CHRM4 agonist: -2; M5 antag: -17; M4 PAM: -4

What do the screens show for `Cc1csc(=O)n1CC(=O)OCC(=O)NC(C)c1ccc(F)cc1` (stereo not drawn)?
CHRM4 antagonist: -16; M5 PAM: 10; M5 ag: 4; CHRM4 agonist: 2; M5 antag: 3; M4 PAM: 8

Results for Cc1cc(NC2CCCCC2)nc(NCc2ccccc2)n1 ?
CHRM4 antagonist: 26; M5 PAM: -19; M5 ag: 6; CHRM4 agonist: 23; M5 antag: 30*; M4 PAM: -13

How did Cc1[nH]c2ccccc2c1/C=N/Nc1ccc([N+](=O)[O-])cc1 do in these assays?
CHRM4 antagonist: 13; M5 PAM: -9; M5 ag: 15; CHRM4 agonist: 16; M5 antag: 31*; M4 PAM: -7

Results for COc1ccc(CN(C(=O)/C=C/c2ccco2)C2CCS(=O)(=O)C2)cc1OC (stereo not drawn) ?
CHRM4 antagonist: -2; M5 PAM: 6; M5 ag: -1; CHRM4 agonist: 1; M5 antag: -15; M4 PAM: 1

Results for Cc1ccc(Cl)cc1NC(=O)CSc1sc2c(O)cc(=O)[nH]c2c1C#N ?
CHRM4 antagonist: 4; M5 PAM: -5; M5 ag: -4; CHRM4 agonist: 1; M5 antag: 14; M4 PAM: -1

What do the screens show for `CCc1nnc(NC(=O)CSCc2cc(=O)n3ccsc3n2)s1`?
CHRM4 antagonist: 0; M5 PAM: 9; M5 ag: -1; CHRM4 agonist: -1; M5 antag: -2; M4 PAM: 9

How did CCOc1ccccc1C1c2[nH]c3ccccc3c2C[C@H]2C(=O)N(C3CCN(Cc4ccccc4)CC3)CC(=O)N12 (stereo partly drawn) do in these assays?
CHRM4 antagonist: -4; M5 PAM: -4; M5 ag: -2; CHRM4 agonist: 7; M5 antag: 16; M4 PAM: -15

How did O=C(CSc1nnc(Cc2ccccc2)o1)c1cc(F)ccc1F do in these assays?
CHRM4 antagonist: -6; M5 PAM: 21*; M5 ag: -1; CHRM4 agonist: 0; M5 antag: 3; M4 PAM: 6

How did COc1ccccc1N1CCN(C(=O)c2ccc3noc(-c4ccccc4)c3c2)CC1 do in these assays?
CHRM4 antagonist: -23; M5 PAM: -13; M5 ag: 25*; CHRM4 agonist: 8; M5 antag: 4; M4 PAM: -1

What do the screens show for `Cc1c(C(=O)O)sc(S(=O)(=O)N2CCN(C(=O)Cc3ccc(F)cc3)CC2)c1C(=O)O`?
CHRM4 antagonist: -5; M5 PAM: -7; M5 ag: 1; CHRM4 agonist: -1; M5 antag: 14; M4 PAM: 5

What do the screens show for `CCOC(=O)[C@H]1[C@H]2COc3ccc(C)cc3[C@@H]2N2C(=O)c3cc(OC)c(OC)cc3NC(=O)[C@@]12C`?
CHRM4 antagonist: -26; M5 PAM: -6; M5 ag: 3; CHRM4 agonist: 2; M5 antag: -2; M4 PAM: 19

What do the screens show for `Clc1ccccc1OCCNc1nc(NCC2CC2)nc2ccsc12`?
CHRM4 antagonist: 13; M5 PAM: -18; M5 ag: 4; CHRM4 agonist: 15; M5 antag: 30*; M4 PAM: -9

How did Cc1cccc(NC(=O)C2CC2c2ccccc2)c1C (stereo not drawn) do in these assays?
CHRM4 antagonist: 7; M5 PAM: 8; M5 ag: -7; CHRM4 agonist: 0; M5 antag: 2; M4 PAM: -2

Results for O=C(Nc1cccc(F)c1)Nc1cccc(Cl)c1 ?
CHRM4 antagonist: 8; M5 PAM: -16; M5 ag: 14; CHRM4 agonist: 20; M5 antag: 28*; M4 PAM: -9

What do the screens show for `COc1cc(C(=O)NCC(c2ccco2)N2CCCC2)ccc1OCc1ccc(Cl)cc1Cl` (stereo not drawn)?
CHRM4 antagonist: 52*; M5 PAM: -43; M5 ag: -11; CHRM4 agonist: 5; M5 antag: -11; M4 PAM: -17
